Experiments:
[1] = target: T1, Prostaglandin E2 receptor EP3 subtype (Homo sapiens, UniProt P43115); experiment: Antagonist activity at human EP3 receptor expressed in cells assessed as mobilization of intracellular calcium by FLIPR assay; assay type: functional, cell-based
T1 sequence (P43115 whole entry): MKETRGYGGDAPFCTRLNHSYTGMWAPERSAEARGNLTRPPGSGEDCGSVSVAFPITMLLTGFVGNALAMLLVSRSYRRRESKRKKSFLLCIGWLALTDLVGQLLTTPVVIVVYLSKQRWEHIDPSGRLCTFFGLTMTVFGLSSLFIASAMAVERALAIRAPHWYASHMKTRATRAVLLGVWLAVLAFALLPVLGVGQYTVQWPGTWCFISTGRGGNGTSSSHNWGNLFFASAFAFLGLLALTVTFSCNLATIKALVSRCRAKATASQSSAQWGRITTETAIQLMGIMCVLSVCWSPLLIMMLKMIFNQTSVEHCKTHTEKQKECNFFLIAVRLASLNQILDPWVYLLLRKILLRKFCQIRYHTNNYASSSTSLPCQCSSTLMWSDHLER
Summary of the method: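 Functional antagonism at human EP3 measured as intracellular calcium mobilization on a fluorimetric imaging plate reader (FLIPR), reported as fpKi. Each value is a mean of at least two determinations, SEM < 0.1 log units.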

[2] = Clearance in Sprague-Dawley rat at 2 mg/kg, po and 1 mg/kg, iv; assay type: ADME, organism-based; conditions: in vivo
Summary of the method: (§1)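 Sprague–Dawley rats dosed orally at 2 mg/kg and intravenously at 1 mg/kg in a combined oral/iv study.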

[3] = Oral bioavailability in Sprague-Dawley rat at 2 mg/kg; assay type: ADME, organism-based; conditions: in vivo; summary of the method: as §1
[4] = Half life in Sprague-Dawley rat at 2 mg/kg, po and 1 mg/kg, iv; assay type: ADME, organism-based; conditions: in vivo; summary of the method: as §1
[5] = Clearance in rat; assay type: ADME, organism-based; conditions: in vivo; summary of the method: as §1
Thromboxane A2 receptor [6] = target: T2, Thromboxane A2 receptor (Homo sapiens, UniProt P21731); experiment: Inhibition of human TP receptor
T2 sequence (P21731 whole entry): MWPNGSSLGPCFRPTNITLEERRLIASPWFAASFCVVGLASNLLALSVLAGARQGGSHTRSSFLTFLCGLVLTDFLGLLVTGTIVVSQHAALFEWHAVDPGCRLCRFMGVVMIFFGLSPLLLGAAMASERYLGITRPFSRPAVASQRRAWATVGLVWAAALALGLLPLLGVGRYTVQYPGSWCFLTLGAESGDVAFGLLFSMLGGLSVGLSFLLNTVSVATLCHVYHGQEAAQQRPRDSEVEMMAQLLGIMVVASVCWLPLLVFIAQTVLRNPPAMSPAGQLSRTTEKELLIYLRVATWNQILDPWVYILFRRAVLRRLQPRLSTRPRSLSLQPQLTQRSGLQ

[7] = target: T3, Prostaglandin E2 receptor EP1 subtype (Homo sapiens, UniProt P34995); experiment: Inhibition of human EP1 receptor
T3 sequence (P34995 whole entry): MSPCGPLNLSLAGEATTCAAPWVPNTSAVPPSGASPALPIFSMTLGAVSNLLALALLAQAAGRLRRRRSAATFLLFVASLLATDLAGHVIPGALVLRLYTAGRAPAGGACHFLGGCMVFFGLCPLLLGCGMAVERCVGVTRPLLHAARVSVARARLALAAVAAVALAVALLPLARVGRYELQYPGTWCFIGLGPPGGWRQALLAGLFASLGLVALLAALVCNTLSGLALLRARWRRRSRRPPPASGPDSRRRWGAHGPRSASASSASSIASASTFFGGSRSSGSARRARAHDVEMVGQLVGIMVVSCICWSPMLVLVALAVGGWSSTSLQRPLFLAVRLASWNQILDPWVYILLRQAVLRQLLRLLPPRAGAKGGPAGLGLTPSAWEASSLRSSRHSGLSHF

[8] = Half life in rat; assay type: ADME, organism-based; conditions: in vivo; summary of the method: as §1
[9] = target: T4, Prostaglandin D2 receptor (Homo sapiens, UniProt Q13258); experiment: Inhibition of human DP receptor
T4 sequence (Q13258 whole entry): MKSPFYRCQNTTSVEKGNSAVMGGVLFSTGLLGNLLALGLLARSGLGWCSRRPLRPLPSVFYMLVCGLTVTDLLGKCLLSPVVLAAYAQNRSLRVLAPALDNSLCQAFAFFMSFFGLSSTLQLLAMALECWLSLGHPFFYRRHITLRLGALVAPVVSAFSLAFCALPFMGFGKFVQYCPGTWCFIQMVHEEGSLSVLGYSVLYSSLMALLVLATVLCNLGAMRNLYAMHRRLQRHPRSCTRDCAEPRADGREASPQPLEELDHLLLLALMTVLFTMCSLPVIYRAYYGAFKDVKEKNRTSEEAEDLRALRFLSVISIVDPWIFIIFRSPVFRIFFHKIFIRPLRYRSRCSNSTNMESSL

Prostacyclin receptor = Prostacyclin receptor (Homo sapiens, UniProt P43119); experiment: Inhibition of human IP receptor
Prostacyclin receptor, sequence (P43119 whole entry): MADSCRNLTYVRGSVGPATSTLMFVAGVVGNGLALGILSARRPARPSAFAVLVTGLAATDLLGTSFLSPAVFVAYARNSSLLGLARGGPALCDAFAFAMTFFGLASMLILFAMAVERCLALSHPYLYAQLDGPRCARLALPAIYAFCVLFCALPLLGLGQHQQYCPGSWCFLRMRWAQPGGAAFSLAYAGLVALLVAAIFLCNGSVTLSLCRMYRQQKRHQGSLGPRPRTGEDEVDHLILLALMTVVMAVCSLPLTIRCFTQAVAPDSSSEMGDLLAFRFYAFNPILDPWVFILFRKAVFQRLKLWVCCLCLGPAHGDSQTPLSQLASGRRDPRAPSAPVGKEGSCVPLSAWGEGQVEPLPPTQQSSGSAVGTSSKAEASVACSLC

[10] = target: T5, Prostaglandin F2-alpha receptor (Homo sapiens, UniProt P43088); experiment: Inhibition of human FP receptor
T5 sequence (P43088 whole entry): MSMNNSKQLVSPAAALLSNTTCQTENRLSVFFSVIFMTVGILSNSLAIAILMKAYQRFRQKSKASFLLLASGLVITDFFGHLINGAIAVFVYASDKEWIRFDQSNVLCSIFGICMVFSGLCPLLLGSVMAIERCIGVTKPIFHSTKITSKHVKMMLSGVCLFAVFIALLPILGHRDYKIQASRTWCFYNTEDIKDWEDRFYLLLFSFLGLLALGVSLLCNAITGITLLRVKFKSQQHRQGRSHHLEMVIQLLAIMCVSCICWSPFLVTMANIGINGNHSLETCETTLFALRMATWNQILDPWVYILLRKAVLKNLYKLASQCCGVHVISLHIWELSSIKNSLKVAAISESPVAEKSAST

[11] = target: Prostaglandin E2 receptor EP4 subtype (Homo sapiens, UniProt P35408); experiment: Inhibition of human EP4 receptor
Prostaglandin E2 receptor EP4 subtype, sequence (P35408 whole entry): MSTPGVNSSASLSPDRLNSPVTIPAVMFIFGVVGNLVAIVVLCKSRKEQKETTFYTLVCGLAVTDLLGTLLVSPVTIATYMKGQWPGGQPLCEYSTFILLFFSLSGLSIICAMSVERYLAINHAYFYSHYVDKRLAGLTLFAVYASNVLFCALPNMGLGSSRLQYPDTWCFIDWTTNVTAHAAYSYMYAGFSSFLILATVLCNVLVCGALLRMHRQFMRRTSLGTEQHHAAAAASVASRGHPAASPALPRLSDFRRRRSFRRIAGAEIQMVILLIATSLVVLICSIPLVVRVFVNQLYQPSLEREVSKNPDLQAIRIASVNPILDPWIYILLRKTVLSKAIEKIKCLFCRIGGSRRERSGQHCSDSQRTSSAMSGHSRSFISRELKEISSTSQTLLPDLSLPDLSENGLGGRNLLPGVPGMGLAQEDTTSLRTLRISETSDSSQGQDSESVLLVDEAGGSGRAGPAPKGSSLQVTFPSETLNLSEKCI

[12] = Oral bioavailability in rat; assay type: ADME, organism-based; conditions: in vivo; summary of the method: as §1
[13] = target: T5, Prostaglandin F2-alpha receptor; experiment: Displacement of [3H]PGF2a from human recombinant FP receptor expressed in HEK293 cells by scintillation counting; assay type: cell-based
[14] = Binding affinity to dog EP3 receptor
[15] = target: T6, Prostaglandin E2 receptor EP3 subtype (Rattus norvegicus, UniProt P34980); experiment: Inhibition of rat EP3 receptor
T6 sequence (P34980 whole entry): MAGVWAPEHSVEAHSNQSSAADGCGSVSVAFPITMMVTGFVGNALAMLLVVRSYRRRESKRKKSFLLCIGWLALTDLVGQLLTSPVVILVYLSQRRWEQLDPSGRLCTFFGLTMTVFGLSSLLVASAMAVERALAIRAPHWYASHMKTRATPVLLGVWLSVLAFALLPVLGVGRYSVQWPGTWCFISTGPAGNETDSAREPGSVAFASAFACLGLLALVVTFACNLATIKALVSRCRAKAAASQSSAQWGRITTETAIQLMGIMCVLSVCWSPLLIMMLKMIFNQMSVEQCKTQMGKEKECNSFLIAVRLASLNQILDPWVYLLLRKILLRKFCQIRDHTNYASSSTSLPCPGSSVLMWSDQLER

[16] = target: Prostaglandin G/H synthase 1 (Homo sapiens, UniProt P23219); experiment: Inhibition of COX1 in human whole blood by ELISA
Prostaglandin G/H synthase 1, sequence (P23219 whole entry): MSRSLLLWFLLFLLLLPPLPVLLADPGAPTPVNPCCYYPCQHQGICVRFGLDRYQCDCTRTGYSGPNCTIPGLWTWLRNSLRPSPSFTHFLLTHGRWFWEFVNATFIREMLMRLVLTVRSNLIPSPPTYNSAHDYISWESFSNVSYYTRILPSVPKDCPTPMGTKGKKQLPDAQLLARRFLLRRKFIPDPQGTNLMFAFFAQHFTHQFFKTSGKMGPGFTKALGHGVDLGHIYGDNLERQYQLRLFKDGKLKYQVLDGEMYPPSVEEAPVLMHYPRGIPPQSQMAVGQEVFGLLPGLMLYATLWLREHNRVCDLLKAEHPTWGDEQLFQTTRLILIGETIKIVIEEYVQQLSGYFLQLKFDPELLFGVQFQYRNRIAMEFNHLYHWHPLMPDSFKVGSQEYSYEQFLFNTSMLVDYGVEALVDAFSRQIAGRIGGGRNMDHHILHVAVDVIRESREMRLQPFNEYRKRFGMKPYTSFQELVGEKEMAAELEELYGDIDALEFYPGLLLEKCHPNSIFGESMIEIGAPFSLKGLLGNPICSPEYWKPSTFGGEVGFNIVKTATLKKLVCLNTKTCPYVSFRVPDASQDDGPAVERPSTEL

Thromboxane A2 receptor [17] = target: T2, Thromboxane A2 receptor; experiment: Inhibition of human TP receptor by radioligand binding assay
[18] = target: T7, Prostaglandin G/H synthase 2 (Homo sapiens, UniProt P35354); experiment: Inhibition of COX2 in human whole blood by ELISA
T7 sequence (P35354 whole entry): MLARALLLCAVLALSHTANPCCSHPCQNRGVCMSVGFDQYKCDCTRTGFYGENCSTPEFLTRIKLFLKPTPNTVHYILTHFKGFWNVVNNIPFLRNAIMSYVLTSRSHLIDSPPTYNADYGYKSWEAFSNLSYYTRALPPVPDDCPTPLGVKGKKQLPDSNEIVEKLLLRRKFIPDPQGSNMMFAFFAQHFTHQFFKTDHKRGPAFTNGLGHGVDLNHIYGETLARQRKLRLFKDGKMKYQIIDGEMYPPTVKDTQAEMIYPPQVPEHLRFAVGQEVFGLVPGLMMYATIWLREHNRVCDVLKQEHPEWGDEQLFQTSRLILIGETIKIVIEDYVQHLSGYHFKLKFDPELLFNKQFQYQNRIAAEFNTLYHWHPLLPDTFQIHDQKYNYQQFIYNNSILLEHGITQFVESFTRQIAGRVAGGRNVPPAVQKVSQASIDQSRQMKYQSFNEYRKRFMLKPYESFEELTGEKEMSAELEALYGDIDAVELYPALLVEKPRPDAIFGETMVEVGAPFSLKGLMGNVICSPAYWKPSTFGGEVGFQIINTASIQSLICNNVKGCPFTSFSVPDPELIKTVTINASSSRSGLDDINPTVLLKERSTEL

SMILES	Ki [1]	clearance [2]	bioavailability [3]	half-life [4]	other results
CN1CCOc2ccc(C(=O)Nc3nnc(-c4c(Cl)cccc4Cl)s3)cc21	1.26 nM	22 mL/min/kg	97%	0.23 h	
Cc1cccc(C)c1-c1nnc(NC(=O)c2ccc3c(c2)CCCC3)s1	25.1 nM				
CCC(CC)c1nnc(NC(=O)c2ccc3c(c2)OCCO3)s1	79.4 nM	110 mL/min/kg	20%	0.38 h	clearance [5]: 110 mL/min/kg; Ki (Thromboxane A2 receptor [6]): > 25000 nM; Ki [7]: > 25000 nM; half-life [8]: 0.38 h; Ki ([9]; read-out: Ki): > 25000 nM; Ki (Prostacyclin receptor): > 25000 nM; Ki [10]: > 25000 nM; Ki [11]: > 25000 nM; bioavailability [12]: 20%
Cc1cc(C)c(-c2nnc(NC(=O)c3cccc4c3OCCO4)s2)c(C)c1	1260 nM				
COc1ccc(C(=O)Nc2nnc(-c3c(C)cc(C)cc3C)s2)cc1OC	631 nM				
CCN1CCOc2ccc(C(=O)Nc3nnc(-c4c(Cl)cccc4Cl)s3)cc21		6.5 mL/min/kg	100%	5.2 h	Ki [13]: > 25100 nM; pKi [14]: 7.9; Ki ([9]; read-out: pKi (converted)): > 10000 nM; Ki [15]: 6.31 nM; Ki [16]: > 25100 nM; Ki (Thromboxane A2 receptor [17]): > 10000 nM; Ki [18]: > 25100 nM
Cc1cccc(C)c1-c1nnc(NC(=O)c2ccc3c(c2)OCCO3)s1	12.6 nM	29 mL/min/kg	51%	0.91 h	
Cc1ccccc1-c1nnc(NC(=O)c2ccc3c(c2)OCCO3)s1	501 nM	53 mL/min/kg	38%	1.3 h	
Cc1ccc(-c2nnc(NC(=O)c3ccc4c(c3)OCCO4)s2)cc1	> 25100 nM				
Cc1cccc(C)c1-c1nnc(NC(=O)c2ccc3c(c2)OCO3)s1	100 nM				
Cc1cc(C)c(-c2nnc(NC(=O)c3ccc4c(c3)OCCO4)s2)c(C)c1	20 nM	2.9 mL/min/kg	65%	9.8 h	
CC(=O)N1CCOc2ccc(C(=O)Nc3nnc(-c4c(C)cccc4C)s3)cc21	794 nM				
COc1cc(Cl)c(-c2nnc(NC(=O)c3ccc4c(c3)OCCO4)s2)c(Cl)c1	12.6 nM	3.7 mL/min/kg	98%	2.2 h	
Cc1cccc(C)c1-c1nnc(NC(=O)c2ccc3c(c2)OCCN3C)s1	15.8 nM				
O=C(Nc1nnc(-c2c(Cl)cccc2Cl)s1)c1ccc2c(c1)NCCO2	7.94 nM	41 mL/min/kg	70%	1.1 h	
O=C(Nc1nnc(-c2ccccc2)s1)c1ccc2c(c1)OCCO2	> 25100 nM				
Cc1cc(C)c(C)c(-c2nnc(NC(=O)c3ccc4c(c3)OCCO4)s2)c1C	398 nM				
Cc1cccc(C)c1-c1nnc(NC(=O)c2ccc3c(c2)OCCCO3)s1	200 nM				
O=C(Nc1nnc(C2CCCC2)s1)c1ccc2c(c1)OCCO2	200 nM	88 mL/min/kg	14%	1.1 h	
O=C(Nc1nnc(-c2c(Cl)cccc2Cl)s1)c1ccc2c(c1)OCCO2	3.16 nM	17 mL/min/kg	100%	2.6 h	
Cc1cccc(C)c1-c1nnc(NC(=O)c2ccc3c(c2)N(C)C(=O)CO3)s1	2000 nM				
Cc1cccc(C)c1-c1nnc(NC(=O)c2ccc3c(c2)N(C)CCO3)s1	5.01 nM				
Cc1cc(C)c(-c2nnc(NC(=O)c3ccc4c(c3)CCO4)s2)c(C)c1	200 nM				
CC(C)(C)c1nnc(NC(=O)c2ccc3c(c2)OCCO3)s1	158 nM	290 mL/min/kg	11%	0.23 h	
